Among the data in ChEMBL document CHEMBL3392966, “Antiproliferative activity of synthetic fatty acid amides from renewable resources” (Bioorg Med Chem, 2015) are TGI, GI50 and LC50 values, retold here.

Converted amounts (≈) assume the structure as drawn. A value given as a limit tells only on which side of the number the result lay.

The test system of data set [1] is MCF7. As to the kind of experiment: Antiproliferative activity against human MCF7 cells assessed as tumor growth inhibition after 48 hrs by sulforhodamine B assay. The settings on record: MCF7, 48 h. The data set is classed as functional. Put shortly:
(§1)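 Tumor cells grown in RPMI 1640 with 5% fetal bovine serum, with penicillin/streptomycin in experimental cultures. Exposed in 96-well plates to samples in DMSO/RPMI at 0.25, 2.5, 25 and 250 µg/mL, 37 °C, 5% CO2, 48 h. Fixed with 50% trichloroacetic acid before (T0) and after treatment, protein stained with sulforhodamine B and read at 540 nm. GI50, TGI and LC50 in µg/mL from dose-response curves by non-linear regression.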
For orientation: In SRB staining, fixed cells bind dye roughly in proportion to their protein.

The test system of data set [2] is NCI-H460. As to the kind of experiment: Antiproliferative activity against human NCI-H460 cells assessed as tumor growth inhibition after 48 hrs by sulforhodamine B assay. The data set is classed as functional. Conditions: NCI-H460, 48 h. The gist of the method: as §1
Data set [3] deals with HaCaT. The data set can be described thus: Cytotoxicity against human HaCaT cells assessed as tumor growth inhibition after 48 hrs by sulforhodamine B assay. Format: cell-based. Put shortly: (§2)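 Non-tumor lines (human HaCaT keratinocytes; Vero) in RPMI 1640 with 5% FBS, with penicillin/streptomycin added to experimental cultures. 48 h exposure at 0.25–250 µg/mL (DMSO/RPMI), 37 °C, 5% CO2. TCA fixation at time zero and at end, sulforhodamine B protein stain, absorbance 540 nm. TGI (total growth inhibition) from non-linear regression of the dose-response curve.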

Data set [4] relates to NCI/ADR-RES. The data set can be described thus: Antiproliferative activity against human NCI/ADR-RES cells after 48 hrs by sulforhodamine B assay. The data set is classed as functional. The gist of the method:
as §1

Data set [5] concerns HaCaT. As to the kind of experiment: Cytotoxicity against human HaCaT cells after 48 hrs by sulforhodamine B assay. Format: cell-based.
Data set [6] in a line: Antiproliferative activity against human PC3 cells assessed as tumor growth inhibition after 48 hrs by sulforhodamine B assay. The data set is classed as functional. Conditions: PC-3, 48 h. Put shortly: as §1
In data set [7] the test system is U-251. As to the kind of experiment: Antiproliferative activity against human U251 cells assessed as tumor growth inhibition after 48 hrs by sulforhodamine B assay. Format: functional. The settings on record: U-251, 48 h. Put shortly: as §1
Data set [8] in a line: Antiproliferative activity against human OVCAR3 cells assessed as tumor growth inhibition after 48 hrs by sulforhodamine B assay. Format: functional. The settings on record: OVCAR-3, 48 h. The gist of the method: as §1
Data set [9] is described as follows: Antiproliferative activity against human PC3 cells after 48 hrs by sulforhodamine B assay. Format: functional. Conditions: PC-3, 48 h. The gist of the method: as §1
Data set [10] deals with U-251. The data set can be described thus: Antiproliferative activity against human U251 cells after 48 hrs by sulforhodamine B assay. The data set is classed as functional. Conditions: U-251, 48 h. The gist of the method: as §1
Data set [11] deals with NCI-H460. As to the kind of experiment: Antiproliferative activity against human NCI-H460 cells after 48 hrs by sulforhodamine B assay. Format: functional. Conditions: NCI-H460, 48 h. The gist of the method: as §1
Data set [12] deals with NCI/ADR-RES. As to the kind of experiment: Antiproliferative activity against human NCI/ADR-RES cells assessed as tumor growth inhibition after 48 hrs by sulforhodamine B assay. Format: functional. The gist of the method: as §1
Data set [13] deals with 786-0. The data set can be described thus: Antiproliferative activity against human 786-0 cells assessed as tumor growth inhibition after 48 hrs by sulforhodamine B assay. Format: functional. Conditions: 786-0, 48 h. The gist of the method:
as §1

For data set [14], the system named is 786-0. As to the kind of experiment: Antiproliferative activity against human 786-0 cells after 48 hrs by sulforhodamine B assay. Format: functional. The settings on record: 786-0, 48 h. The gist of the method:
as §1

The nature of data set [15]: Antiproliferative activity against human OVCAR3 cells after 48 hrs by sulforhodamine B assay. Format: functional. The settings on record: OVCAR-3, 48 h. The gist of the method:
as §1

Data set [16] deals with MCF7. As to the kind of experiment: Antiproliferative activity against human MCF7 cells after 48 hrs by sulforhodamine B assay. Format: functional. Conditions: MCF7, 48 h. Put shortly: as §1
The test system of data set [17] is Vero. As to the kind of experiment: Cytotoxicity against african green monkey Vero cells after 48 hrs by sulforhodamine B assay. The settings on record: chlorocebus sabaeus. The data set is classed as cell-based.
Data set [18] concerns Vero. The data set can be described thus: Cytotoxicity against african green monkey Vero cells assessed as tumor growth inhibition after 48 hrs by sulforhodamine B assay. Conditions: chlorocebus sabaeus. The data set is classed as cell-based. Put shortly: as §2

The TGI is the concentration at which net growth stops. Usually GI50 stands for the concentration at which growth is held to half of that of the control. A word on the LC50: it is the concentration lethal to half of the exposed cells or organisms.

As to `CCCCCCCC/C=C\CCCCCCCC(=O)NCc1ccccc1`, the concentration for total growth inhibition (TGI) in [1], in [2], in data set [3], in data set [6], in data set [7] and in data set [8] was more than 250 µg/mL in each case. Besides, the TGI in data set [12] and in data set [13] was more than 250 µg/mL throughout. Moreover, the concentration for 50% growth inhibition (GI50) was 50.3 µg/mL (≈ 135 µM) in data set [4]; 107 µg/mL (≈ 288 µM) in data set [9]; 55.4 µg/mL (≈ 149 µM) in data set [10]; 94.9 µg/mL (≈ 255 µM) in [11]; 104 µg/mL (≈ 281 µM) in data set [14]; 103 µg/mL (≈ 278 µM) in data set [15]. Besides, it took 53.4 µg/mL (≈ 144 µM) to inhibit growth in [16] by half (GI50). This compound also displayed a 50% lethal concentration (LC50) in data set [5] of 92 µg/mL (≈ 248 µM).
As to `CCCCCCCC/C=C\CCCCCCCC(=O)N[C@H](C)c1ccccc1`, the TGI is 40.8 µg/mL (≈ 106 µM) in data set [1]; 106 µg/mL (≈ 274 µM) in data set [2]; 162 µg/mL (≈ 419 µM) in data set [6]; 28.3 µg/mL (≈ 73.4 µM) in data set [7]; more than 250 µg/mL in data set [8]; 35.3 µg/mL (≈ 91.5 µM) in data set [12]. The TGI came to 84.8 µg/mL (≈ 220 µM) in data set [13] and 43 µg/mL (≈ 112 µM) in [18]. Further, the concentration for 50% growth inhibition (GI50) in data set [4] is 3 µg/mL (≈ 7.78 µM); in data set [9] it was 46.9 µg/mL (≈ 122 µM); in data set [10], 6.1 µg/mL (≈ 15.8 µM); in data set [11], 36.6 µg/mL (≈ 94.9 µM); in [14], 26.8 µg/mL (≈ 69.5 µM); in data set [15], 56.9 µg/mL (≈ 148 µM). Moreover, the GI50 in [16] was found to be 6.1 µg/mL (≈ 15.8 µM). In addition, the LC50 in data set [17] was found to be 10.3 µg/mL (≈ 26.7 µM).
Turning to `CCCCCCCC/C=C\CCCCCCCC(=O)N[C@@H](C)c1ccccc1`, the concentration for total growth inhibition (TGI) was 43 µg/mL (≈ 112 µM) in [1]; 49.3 µg/mL (≈ 128 µM) in data set [2]; 36.8 µg/mL (≈ 95.4 µM) in [3]; 47.1 µg/mL (≈ 122 µM) in data set [6]; 17.8 µg/mL (≈ 46.2 µM) in [7]; 45.5 µg/mL (≈ 118 µM) in data set [8]. Besides, the TGI in data set [12] was 7.1 µg/mL (≈ 18.4 µM); in data set [13], 45.8 µg/mL (≈ 119 µM). Moreover, the GI50 in data set [4] is 0.3 µg/mL (≈ 0.778 µM); in data set [9], 13.7 µg/mL (≈ 35.5 µM); in data set [10], 5.1 µg/mL (≈ 13.2 µM); in [11] it was 15.2 µg/mL (≈ 39.4 µM); in data set [14], 10.3 µg/mL (≈ 26.7 µM); in data set [15], 10.5 µg/mL (≈ 27.2 µM). The GI50 in data set [16] was 7.17 µg/mL (≈ 18.6 µM). For the same compound, the LC50 in data set [5] is 6.4 µg/mL (≈ 16.6 µM).
Regarding `CCCCCC[C@@H](O)C/C=C\CCCCCCCC(=O)NCCO`, the TGI in data set [1] worked out at 3.7 µg/mL (≈ 10.8 µM); in [2], 9.8 µg/mL (≈ 28.7 µM); in data set [6], 23.5 µg/mL (≈ 68.8 µM); in data set [7], 6.5 µg/mL (≈ 19 µM); in data set [8], 8.8 µg/mL (≈ 25.8 µM); in data set [12] it was 5.4 µg/mL (≈ 15.8 µM). For the same compound, the results for the TGI in data set [13] and in data set [18] were 20.4 µg/mL (≈ 59.7 µM) and 7.6 µg/mL (≈ 22.3 µM), respectively. The GI50 in [4] turned out to be 2.8 µg/mL (≈ 8.2 µM); in data set [9] it was 6.3 µg/mL (≈ 18.4 µM); in data set [10], 3.6 µg/mL (≈ 10.5 µM); in [11] it was 4.1 µg/mL (≈ 12 µM); in data set [14] it was 6.6 µg/mL (≈ 19.3 µM); in [15], 4.1 µg/mL (≈ 12 µM). Besides, growth in [16] was halved (GI50) at 6.5 µg/mL (≈ 19 µM). In [17], the LC50 was 3.4 µg/mL (≈ 9.96 µM).
For the compound `COc1cccc2c1C(=O)c1c(O)c3c(c(O)c1C2=O)C[C@@](O)(C(=O)CO)C[C@@H]3O[C@H]1C[C@H](N)[C@H](O)[C@H](C)O1` [DOXORUBICIN], the concentration for total growth inhibition (TGI) in data set [1] is 3.3 µg/mL (≈ 6.07 µM); in data set [2], 4.9 µg/mL (≈ 9.02 µM); in data set [3], 2.3 µg/mL (≈ 4.23 µM); in data set [6] it was 11.7 µg/mL (≈ 21.5 µM); in [7], 0.92 µg/mL (≈ 1.69 µM); in [8], 7.6 µg/mL (≈ 14 µM). Besides, the results for the TGI in data set [12], in data set [13] and in data set [18] were 1.6 µg/mL (≈ 2.94 µM), more than 25 µg/mL and 4.1 µg/mL (≈ 7.54 µM), respectively.
With `CCCCCCCC/C=C\CCCCCCCC(=O)NCCO` [OLEOYLETHANOLAMIDE], the concentration for total growth inhibition (TGI) in data set [1] was 66.7 µg/mL (≈ 205 µM); in data set [2], 81 µg/mL (≈ 249 µM); in [3], 53.5 µg/mL (≈ 164 µM); in data set [6], 44.2 µg/mL (≈ 136 µM); in data set [7], 51.3 µg/mL (≈ 158 µM); in data set [8], 71.7 µg/mL (≈ 220 µM). The TGI in data set [12] was 39.5 µg/mL (≈ 121 µM); in [13] it was 64.6 µg/mL (≈ 198 µM). The GI50 in [4] amounted to 9.1 µg/mL (≈ 28 µM); in data set [9], 16.9 µg/mL (≈ 51.9 µM); in data set [10] it was 27.3 µg/mL (≈ 83.9 µM); in [11], 36.5 µg/mL (≈ 112 µM); in data set [14], 35.4 µg/mL (≈ 109 µM); in data set [15], 35.4 µg/mL (≈ 109 µM). The GI50 in data set [16] stood at 25.9 µg/mL (≈ 79.6 µM). In addition, the LC50 in data set [5] was determined as 14.4 µg/mL (≈ 44.2 µM).
